Assay results taken from ChEMBL document CHEMBL1649120, “Differential effects of inhibiting chitin and 1,3-{beta}-D-glucan synthesis in ras and calcineurin mutants of Aspergillus fumigatus” (2009).
Calls of active or inactive are those of the source. No cut-off for these calls is given here. *1 amine or outer side, *2 acyl side, *3 side chain or, on linkers, in order; H or OH if unused. Where a SMILES comes first, the peptide text is derived from it. Bridges are numbered along the chain shown (N, C = ends). [ ]: non-standard residue; d: D form. The star is where a group is joined. hTyr(3S-OH,4S-OH,3'-OSO3H) = N[C@H](C(=O)O)[C@H](O)[C@@H](O)c1ccc(O)c(OS(=O)(=O)O)c1; Orn(4R-OH,5R-OH) = O=C([C@H](C[C@@H](O)[C@@H](O)N[*:3])N[*:1])[*:2]; Pro(3S-OH,4S-Me) = C[C@H]1CN[C@H](C(=O)O)[C@H]1O; X1 = CCCCCOc1ccc(-c2cc(-c3ccc(C(=O)*)cc3)no2)cc1; Gln(3R-OH) = NC(=O)C[C@@H](O)[C@H](N)C(=O)O; Hyp = O=C(O)[C@@H]1C[C@@H](O)CN1

Experiments:
Aspergillus fumigatus [1] = test: Antifungal activity against Aspergillus fumigatus Af293 expressing cnaA gene assessed as abnormal hyphal growth by CLSI method; format: functional; details: read-out: MEC
In short: (§1)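 MEC by CLSI broth microdilution in RPMI 1640. Conidia were incubated with or without drug for 48 h at 37°C, in triplicate.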

Aspergillus fumigatus [2] = test: Antifungal activity against rasA deficient Aspergillus fumigatus H237 assessed as abnormal hyphal growth by CLSI method; format: functional; details: read-out: MEC; in short: as §1
Aspergillus fumigatus [3] = test: Antifungal activity against cnaA deficient Aspergillus fumigatus Af293 assessed as abnormal hyphal growth by CLSI method; format: functional; details: read-out: MEC; in short: as §1
Aspergillus fumigatus [4] = test: Antifungal activity against Aspergillus fumigatus H237 assessed as abnormal hyphal growth by CLSI method; format: functional; details: read-out: MEC; in short: as §1
Aspergillus fumigatus [5] = test: Antifungal activity against Aspergillus fumigatus H237 expressing rasA gene assessed as abnormal hyphal growth by CLSI method; format: functional; details: read-out: MEC; in short: as §1
Aspergillus fumigatus [6] = test: Antifungal activity against Aspergillus fumigatus H237 expressing dominant-active rasA gene assessed as abnormal hyphal growth by CLSI method; format: functional; details: read-out: MEC; in short: as §1
Aspergillus fumigatus [7] = test: Antifungal activity against Aspergillus fumigatus Af293 expressing crzA gene assessed as abnormal hyphal growth by CLSI method; format: functional; details: read-out: MEC; in short: as §1
Aspergillus fumigatus [8] = test: Antifungal activity against crzA deficient Aspergillus fumigatus Af293 assessed as abnormal hyphal growth by CLSI method; format: functional; details: read-out: MEC; in short: as §1
Aspergillus fumigatus [9] = test: Antifungal activity against Aspergillus fumigatus Af293 assessed as abnormal hyphal growth by CLSI method; format: functional; details: read-out: MEC; in short: as §1
Aspergillus fumigatus [10] = test: Antifungal activity against cnaA deficient Aspergillus fumigatus Af293 assessed as inhibition of hyphal growth at germling stage at 1 ug/ml by CLSI method; format: functional, organism-based
In short: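 Conidia were grown as for CLSI susceptibility testing in RPMI 1640 with or without echinocandin (1 μg/ml) for 48 h at 37°C. Hyphal morphology was then examined by bright-field microscopy.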

Aspergillus fumigatus [11] = test: Antifungal activity against Aspergillus fumigatus H237 expressing dominant-active rasA assessed as decrease in 1, 3-beta-D-glucan cell wall content at 1 ug/ml after 48 hrs by aniline blue assay; format: functional, organism-based
In short: (§2)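 10⁶ conidia/ml were grown in RPMI 1640 with or without drug for 48 h at 37°C, 250 rpm. Hyphae were washed in 0.1 M NaOH and lyophilized. 5 mg was taken into 1 M NaOH, sonicated and heated at 52°C for 30 min. Aniline blue mix (pH 9.5) was added for 30 min at 52°C. Fluorescence was read at ex 405/em 460 nm against a curdlan standard curve. Results are % change in RFU/mg versus untreated wild type, from five independent experiments.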

Aspergillus fumigatus [12] = test: Antifungal activity against Aspergillus fumigatus Af293 assessed as decrease in 1, 3-beta-D-glucan cell wall content at 1 ug/ml after 48 hrs by aniline blue assay; format: functional, organism-based; in short: as §2
Aspergillus fumigatus [13] = test: Antifungal activity against Aspergillus fumigatus H237 expressing dominant-active rasA assessed as increase in chitin cell wall content at 1 to 16 ug/ml after 48 hrs; format: functional, organism-based
In short: (§3)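 Nikkomycin Z dose series from 0 to 16 μg/ml, added to cultures of 10⁶ conidia/ml in RPMI 1640 for 48 h at 37°C, 250 rpm. Chitin was assayed on 5 mg of lyophilized mycelium by KOH hydrolysis at 130°C, then MBTH colorimetry at A650 against a glucosamine standard. Output is glucosamine equivalents (μg/ml), from biological triplicate.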

Aspergillus fumigatus [14] = test: Antifungal activity against Aspergillus fumigatus H237 expressing rasA gene assessed as FICI in combination with caspofungin
Aspergillus fumigatus [15] = test: Antifungal activity against Aspergillus fumigatus H237 expressing dominant-active rasA assessed as increase in chitin cell wall content at 16 ug/ml after 48 hrs; format: functional, organism-based; in short: as §3
Aspergillus fumigatus [16] = test: Antifungal activity against crzA deficient Aspergillus fumigatus Af293 assessed as increase in chitin cell wall content at 16 ug/ml after 48 hrs; format: functional, organism-based; in short: as §3
Aspergillus fumigatus [17] = test: Antifungal activity against Aspergillus fumigatus Af293 assessed as FICI in combination with caspofungin
Aspergillus fumigatus [18] = test: Antifungal activity against Aspergillus fumigatus Af293 expressing crzA gene assessed as FICI in combination with caspofungin
Aspergillus fumigatus [19] = test: Antifungal activity against Aspergillus fumigatus H237 assessed as FICI in combination with caspofungin
Aspergillus fumigatus [20] = test: Antifungal activity against cnaA deficient Aspergillus fumigatus Af293 assessed as decrease in 1, 3-beta-D-glucan cell wall content at 1 ug/ml by aniline blue assay; format: functional, organism-based; in short: as §2
Aspergillus fumigatus [21] = test: Antifungal activity against Aspergillus fumigatus H237 expressing dominant-active rasA gene assessed as FICI in combination with caspofungin
Aspergillus fumigatus [22] = test: Antifungal activity against Aspergillus fumigatus H237 assessed as decrease in 1, 3-beta-D-glucan cell wall content at 1 ug/ml after 48 hrs by aniline blue assay; format: functional, organism-based; in short: as §2
Aspergillus fumigatus [23] = test: Antifungal activity against crzA deficient Aspergillus fumigatus Af293 assessed as increase in chitin cell wall content at 1 to 16 ug/ml after 48 hrs; format: functional, organism-based; in short: as §3
Aspergillus fumigatus [24] = test: Antifungal activity against rasA deficient Aspergillus fumigatus H237 assessed as increase in chitin cell wall content at 1 to 16 ug/ml after 48 hrs; format: functional, organism-based; in short: as §3
Aspergillus fumigatus [25] = test: Antifungal activity against cnaA deficient Aspergillus fumigatus Af293 assessed as increase in chitin cell wall content at 16 ug/ml after 48 hrs; format: functional, organism-based; in short: as §3
Aspergillus fumigatus [26] = test: Antifungal activity against rasA deficient Aspergillus fumigatus H237 assessed as FICI in combination with caspofungin
Aspergillus fumigatus [27] = test: Antifungal activity against crzA deficient Aspergillus fumigatus Af293 assessed as FICI in combination with caspofungin
Aspergillus fumigatus [28] = test: Antifungal activity against rasA deficient Aspergillus fumigatus H237 assessed as increase in chitin cell wall content at 16 ug/ml after 48 hrs; format: functional, organism-based; in short: as §3
Aspergillus fumigatus [29] = test: Antifungal activity against cnaA deficient Aspergillus fumigatus Af293 assessed as increase in chitin cell wall content at 1 to 16 ug/ml after 48 hrs; format: functional, organism-based; in short: as §3
Aspergillus fumigatus [30] = test: Antifungal activity against Aspergillus fumigatus Af293 expressing cnaA gene assessed as FICI in combination with caspofungin
Candida albicans = test: Antifungal activity against Candida albicans SC5314 assessed as decrease in chitin cell wall content at 4 ug/ml after 48 hrs; format: functional, organism-based
Aspergillus fumigatus [31] = test: Antifungal activity against rasA deficient Aspergillus fumigatus H237 assessed as decrease in 1, 3-beta-D-glucan cell wall content at 1 ug/ml by aniline blue assay; format: functional, organism-based; in short: as §2
Aspergillus fumigatus [32] = test: Antifungal activity against cnaA deficient Aspergillus fumigatus Af293 assessed as FICI in combination with caspofungin
Aspergillus fumigatus [33] = test: Antifungal activity against crzA deficient Aspergillus fumigatus Af293 assessed as decrease in 1, 3-beta-D-glucan cell wall content at 1 ug/ml by aniline blue assay; format: functional, organism-based; in short: as §2

## CCCCCOc1ccc(-c2cc(-c3ccc(C(=O)N[C@H]4C[C@@H](O)[C@@H](O)NC(=O)[C@@H]5[C@@H](O)[C@@H](C)CN5C(=O)[C@H]([C@H](O)CC(N)=O)NC(=O)[C@H]([C@H](O)[C@@H](O)c5ccc(O)c(OS(=O)(=O)O)c5)NC(=O)[C@@H]5C[C@@H](O)CN5C(=O)[C@H]([C@@H](C)O)NC4=O)cc3)no2)cc1 [MICAFUNGIN] (X1-[Orn(4R-OH,5R-OH)]T[Hyp][hTyr(3S-OH,4S-OH,3'-OSO3H)][Gln(3R-OH)][Pro(3S-OH,4S-Me)]; lactam 1-C)
Aspergillus fumigatus [1]
  minimal effective concentration: 0.125 µg/mL
Aspergillus fumigatus [2]
  minimal effective concentration: > 4 µg/mL
Aspergillus fumigatus [3]
  minimal effective concentration: 0.0039 µg/mL
Aspergillus fumigatus [4]
  minimal effective concentration: 0.125 µg/mL
Aspergillus fumigatus [5]
  minimal effective concentration: 0.125 µg/mL
Aspergillus fumigatus [6]
  minimal effective concentration: 0.0156 µg/mL
Aspergillus fumigatus [7]
  minimal effective concentration: 0.0625 µg/mL
Aspergillus fumigatus [8]
  minimal effective concentration: 0.0312 µg/mL
Aspergillus fumigatus [9]
  minimal effective concentration: 0.125 µg/mL
Aspergillus fumigatus [10]
  Activity: Active

## C[C@@H]([C@H](N)C(=O)N[C@H](C(=O)O)[C@H]1O[C@@H](n2ccc(=O)[nH]c2=O)[C@H](O)[C@@H]1O)[C@H](O)c1ccc(O)cn1 [NIKKOMYCIN]
Aspergillus fumigatus [11]
  Activity: inactive
Aspergillus fumigatus [12]
  Activity: Active
Aspergillus fumigatus [1]
  minimal effective concentration: 2 µg/mL
Aspergillus fumigatus [13]
  Activity: inactive
Aspergillus fumigatus [14]
  fractional inhibitory concentration index (FICI): 0.09
Aspergillus fumigatus [15]
  Activity: inactive
Aspergillus fumigatus [16]
  Activity: inactive
Aspergillus fumigatus [17]
  fractional inhibitory concentration index (FICI): 0.09
Aspergillus fumigatus [18]
  fractional inhibitory concentration index (FICI): 0.16
Aspergillus fumigatus [19]
  fractional inhibitory concentration index (FICI): 0.16
Aspergillus fumigatus [20]
  Activity: inactive
Aspergillus fumigatus [2]
  minimal effective concentration: 0.5 µg/mL
Aspergillus fumigatus [3]
  minimal effective concentration: 0.125 µg/mL
Aspergillus fumigatus [21]
  fractional inhibitory concentration index (FICI): 0.5
Aspergillus fumigatus [22]
  Activity: Active
Aspergillus fumigatus [23]
  Activity: inactive
Aspergillus fumigatus [24]
  Activity: inactive
Aspergillus fumigatus [25]
  Activity: inactive
Aspergillus fumigatus [26]
  fractional inhibitory concentration index (FICI): 0.03
Aspergillus fumigatus [4]
  minimal effective concentration: 4 µg/mL
Aspergillus fumigatus [5]
  minimal effective concentration: 2 µg/mL
Aspergillus fumigatus [6]
  minimal effective concentration: 4 µg/mL
Aspergillus fumigatus [27]
  fractional inhibitory concentration index (FICI): 0.13
Aspergillus fumigatus [28]
  Activity: inactive
Aspergillus fumigatus [7]
  minimal effective concentration: 4 µg/mL
Aspergillus fumigatus [29]
  Activity: inactive
Aspergillus fumigatus [8]
  minimal effective concentration: 0.5 µg/mL
Aspergillus fumigatus [9]
  minimal effective concentration: 2 µg/mL
Aspergillus fumigatus [30]
  fractional inhibitory concentration index (FICI): 0.09
Candida albicans
  Activity: Active
Aspergillus fumigatus [31]
  Activity: inactive
Aspergillus fumigatus [32]
  fractional inhibitory concentration index (FICI): 0.19
Aspergillus fumigatus [33]
  Activity: inactive

## C=CC[C@@H]1/C=C(\C)C[C@H](C)C[C@H](OC)[C@H]2O[C@@](O)(C(=O)C(=O)N3CCCC[C@H]3C(=O)O[C@H](/C(C)=C/[C@@H]3CC[C@@H](O)[C@H](OC)C3)[C@H](C)[C@@H](O)CC1=O)[C@H](C)C[C@@H]2OC [TACROLIMUS ANHYDROUS]
Aspergillus fumigatus [1]
  minimal effective concentration: 0.02 µg/mL
Aspergillus fumigatus [2]
  minimal effective concentration: 0.001 µg/mL
Aspergillus fumigatus [3]
  minimal effective concentration: > 80 µg/mL
Aspergillus fumigatus [4]
  minimal effective concentration: 0.02 µg/mL
Aspergillus fumigatus [5]
  minimal effective concentration: 0.02 µg/mL
Aspergillus fumigatus [6]
  minimal effective concentration: 0.01 µg/mL
Aspergillus fumigatus [7]
  minimal effective concentration: 0.02 µg/mL
Aspergillus fumigatus [8]
  minimal effective concentration: 0.01 µg/mL
Aspergillus fumigatus [9]
  minimal effective concentration: 0.02 µg/mL
